In series [1] the test system is P388. The series can be described thus: Inhibition of cell growth in culture against wild type P388 murine leukemia. The series is classed as functional, cell-based, Mus musculus. Summed up: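 Wild-type P388 murine leukemia cells were kept in log phase in RPMI 1640 with 10% fetal calf serum. Drug was present throughout the 72 h growth period. Final cell density was read by a modified MTT method. IC50 is the nominal concentration reducing cell density to 50% of controls, with eight controls per plate. Values are means of three determinations.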

For a further series, the system named is CHO-AA8. Description: Inhibition of cell growth in culture against Chinese hamster ovary derived cell line, AA8. The series is classed as functional, cell-based, Cricetulus griseus. Put shortly:
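AA8 Chinese hamster ovary cells were kept in log phase in Alpha MEM with 10% fetal calf serum and exposed to drug for 18 h. Drug was removed by three washes with fresh medium, then cells were grown a further 72 h. Cell density was read by methylene blue staining. IC50 is the nominal concentration reducing cell density to 50% of controls, with eight controls per plate. Values are means of three determinations.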

For series [2], the system named is P388. Description: Evaluation in vivo against […] cell line for percentage increase in lifespan of drug-treated tumor-bearing animals when treated at 45 mg/kg dose.(ILS). The class given is functional, Mus musculus. Summed up: (§1)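 Animals received 10^6 P388 cells intraperitoneally. On day 1, 24 h after inoculation, a single intraperitoneal drug dose was given in 0.1 mL of 30% v/v dimethylacetamide/water. ILS is the percentage increase in lifespan of treated tumor-bearing animals at the optimal dose, defined as the dose giving maximal life extension. ILS above 20% is counted as significant.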

Series [3] in a line: Hypersensitivity factor value is IC50 of (AA8) to that of UV4 where UV4 is a mutant AA8 line lacking the ability to perform incision repair. The series is classed as functional. Summed up: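 HF is IC50(AA8)/IC50(UV4), where UV4 is an AA8 mutant lacking incision repair. Both lines were grown in Alpha MEM with 10% fetal calf serum and given an 18 h drug exposure, then washed and grown 72 h more. Cell density was read by methylene blue staining, and IC50 was set at 50% of control density.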

The species named for another series is Bos taurus. The series can be described thus: Spectrophotometry for binding to calf thymus DNA in 0.01 M HEPES buffer (pH 7.0) at 25 degree C. The series is classed as ADME. Conditions: cattle.
Series [4] has as its system P388. The series can be described thus: Evaluation in vivo against […] cell line for percentage increase in lifespan of drug-treated tumor-bearing animals at 30 mg/kg dose.(ILS); NA=Compound inactive at nontoxic doses. The series is classed as functional, organism-based. Details: dose 30 mg/kg. Conditions: Mus musculus. Put shortly:
as §1

The subject of series [5] is P388. Description: Evaluation in vivo against […] cell line for percentage increase in lifespan of drug-treated tumor-bearing animals when treated at 225 mg/kg dose.(ILS). The series is classed as functional, Mus musculus. Summed up:
as §1

The test system of series [6] is P388. Description: Evaluation in vivo against […] cell line for percentage increase in lifespan of drug-treated tumor-bearing animals when treated at 30 mg/kg dose.(ILS). The series is classed as functional, Mus musculus. Summed up:
as §1

Series [7] deals with P388. Description: Evaluation in vivo against […] cell line for percentage increase in lifespan of drug-treated tumor-bearing animals at 100 mg/kg dose.(ILS); NA=Compound inactive at nontoxic doses. The class given is functional, organism-based. Details: dose 100 mg/kg. Conditions: Mus musculus. Put shortly:
as §1

Each structure is given as a SMILES string. pIC50: −log10 of the molar value. Activity calls are given as the source filed them.

Regarding `C[n+]1ccc(Nc2ccc(Cc3ccc(N(CCCl)CCCl)cc3)cc2)c2ccccc21`, the negative logarithm of the IC50 (pIC50) in the series with P388 [1] (p388) was 7.14; in the series on CHO-AA8 (cho-aa8) it was 6.22. The compound further came in with an Increase with P388 [2] of 46%. For the same compound, the Ratio in [3] came out at 20. In the series listed under Bos taurus, the “Log K” value is reported as 6.58 M-1.

Take `CCN(CCCl)c1ccc(Oc2ccc(Nc3ccnc4ccccc34)cc2)cc1`: the pIC50 in the series with P388 [1] (Mus musculus, P388) is 6.30; in the series with CHO-AA8 (Cricetulus griseus, CHO-AA8), 5.15. The Increase entry in the series on P388 [4] is “inactive”. Also, the Ratio in series [3] amounted to 11.3.

`O=C(O)CCCc1ccc(N(CCCl)CCCl)cc1` [CHLORAMBUCIL] returned an Increase with P388 [5] of 37%. In addition, the Ratio in series [3] amounted to 58.

With `C[n+]1ccc(Nc2ccc(Oc3ccc(N(CCCl)CCCl)cc3)cc2)c2ccccc21`, the pIC50 in the series with CHO-AA8 (Cricetulus griseus, CHO-AA8) was 6.19. Also, the Increase in the series with P388 [6] came out at 20%. Moreover, the Ratio in series [3] was determined as 23. Besides, the “Log K” value in the series listed under Bos taurus is 6.45 M-1.

Turning to `C[n+]1ccc(Nc2ccc(C(=O)c3ccc(N(CCCl)CCCl)cc3)cc2)c2ccccc21`, the pIC50 with P388 [1] (p388) was 5.92; in the series on CHO-AA8 (Cricetulus griseus, CHO-AA8) it was 5.55. For the same compound, the Increase entry with P388 [7] was “inactive”. Moreover, the Ratio in [3] was found to be 6.4. In addition, the “Log K” value in the series listed under Bos taurus is recorded as 6.61 M-1.

Consider `C[n+]1ccc(Nc2ccc(C(=O)Nc3ccc(N(CCCl)CCCl)cc3)cc2)c2ccccc21`, for which the pIC50 in the series on P388 [1] (p388) was 6.31; with CHO-AA8 (Cricetulus griseus, CHO-AA8), 6.47. This compound returned an Increase in the series with P388 [6] of 28%. Further, the Ratio in series [3] stood at 17. Further, the “Log K” value in the series listed under Bos taurus was 6.48 M-1.

(Values after ChEMBL document CHEMBL1125925, “DNA-directed alkylating agents. 4. 4-anilinoquinoline-based minor groove directed aniline mustards” (J Med Chem, 1991).)
